ARNT-TACC3 inh: disruptors of ARNT/TACC3 protein interaction, primary screen, biochemical, AlphaScreen, single concentration. AID 623870, 2012. inhibition, % at 9.99 µM. hit rate 0.66% among 390,000. AlphaScreen His-ARNT PAS-B/GST-TACC3 binding, luminescence; TACC3 fragment carries E629A point mutation;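 active = mean inhibition of replicates at least 50% and at least half of replicates each reaching 50%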;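 note: 0% = complete ARNT plus TACC3 wells and 100% = ARNT alone without TACC3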
CAL PDZ FP-1: CAL PDZ peptide-binding inhibitors, primary screen, biochemical, fluorescence polarization, Cer-tagged CAL PDZ, HTS. Golgi-associated PDZ and coiled-coil motif-containing protein (Homo sapiens), Q9HD26. purified CAL PDZ, TMR-peptide fluorescence polarization, 1 h. inhibition, % at 20 µM. hit rate 0.02% among 330,000;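 active = highest replicate inhibition of at least 40%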;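 note: plate controls were DMSO neutral control wells for no effect and unlabeled competitor peptide control wells for full effect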
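System: purified tagged CAL PDZ domain construct (CerCALP). Schedule: 1 h incubation at room temperature before polarization reading. Medium: 25 mM sodium phosphate pH 7.4, 150 mM NaCl, TCEP, IgG, Thesit. Read-out: percent inhibition from loss of millipolarization. Measured by: FP readout, S and P plane fluorescence. Probe or stimulus: fluorescent TMR peptide probe.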
miR122 inh: miR-122 Renilla sensor signal increase in Huh7, primary screen, miR-122 inhibitor project, cell-based, single point, plate reader. hit rate 0.3% among 340,000. activation (reporter increase), % at 12.5 µM. AID 602342, 2012. Huh7 miR-122 Renilla luciferase sensor, 48 h; neutral wells = 0, positive control = 100;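 active = mean replicate activation score at least 90 and every replicate individually at or above 90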;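 note: higher luciferase means less miR-122 activity so hits act as miR-122 inhibitors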
PGC1a acetyl inh: inhibitors of PGC1a acetylation signal, primary screen, cell-based, U2OS, AlphaScreen, inhibitor mode. AlphaScreen anti-acetyl-lysine; with virally co-expressed GCN5 acetyltransferase. inhibition, % at 15.6 µM. hit rate 0.17% among 350,000;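 active = every replicate shows inhibition of at least 40%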;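 note: 0% = neutral control wells and 100% = positive control wells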
F508del corr: F508del CFTR correction, initial screen, CFBE line, single point | CFBE cells, YFP halide quenching; stimulated with forskolin plus potentiator P3; % fluorescence drop versus neutral controls | activity (quench increase), % at 7.58 µM | hit rate 0.36% among 350,000 | AID 720511, 2013;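 active = mean added fluorescence quench of at least 8% versus neutral control, with both replicates also reaching 8%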;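 note: cells transiently co-express mutant CFTR-F508del with the halide-sensitive YFP; corrector assay measuring rescue of mutant channel to the surface after 24 h compound exposure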
CAL PDZ FP-2: untagged CAL PDZ binding inhibitors, primary screen, biochemical, fluorescence polarization, HTS; Golgi-associated PDZ and coiled-coil motif-containing protein (Homo sapiens), Q9HD26; AID 602252, 2012; purified CAL PDZ, TMR-peptide fluorescence polarization, 1 h; inhibition, % at 24.9 µM; hit rate 0.92% among 300,000;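 active = mean inhibition of at least 30% with at least half of replicates also reaching 30%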;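 note: 0% = DMSO neutral control and 100% = excess unlabeled competitor peptide PRC23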
* = called active by the depositor; [ ] = another dose, or the depositor's remark. Compounds with a hit are over-represented: about 1.7% of the library has one in this group of screens.

Screening NS(=O)(=O)c1ccc(CCNC(=O)/C=C/c2ccc([N+](=O)[O-])cc2)cc1 returned ARNT-TACC3 inh -3, CAL PDZ FP-1 0, PGC1a acetyl inh 8 and F508del corr 0.
`N#Cc1cccc(-c2ccc([C@@H]3[C@@H]4CN(S(=O)(=O)c5ccc(-c6ccccc6)cc5)C[C@H]3N4)cc2)c1` gave PGC1a acetyl inh 93* and F508del corr -8.
`N#CC1=C(N)Oc2n[nH]c(-c3cccnc3)c2C1c1ccc([N+](=O)[O-])o1` (stereo unspecified) gave ARNT-TACC3 inh 3, CAL PDZ FP-1 -5, PGC1a acetyl inh -1, F508del corr 0 and CAL PDZ FP-2 51*.
COc1ccc(N(Cc2ccccc2)S(=O)(=O)c2cccc(C(=O)NC3=NCCS3)c2)cc1 was read as ARNT-TACC3 inh 4, miR122 inh 119*, PGC1a acetyl inh -8 and CAL PDZ FP-2 0.
For O=C(c1ccccc1Cl)N1CCNCC1 the results were ARNT-TACC3 inh -3, CAL PDZ FP-1 0, miR122 inh -3, PGC1a acetyl inh 67* and CAL PDZ FP-2 1.
`Cc1cccc(NC(=O)CSCC(=O)Nc2ccc(N3CCOCC3)cc2N2CCOCC2)c1` gave CAL PDZ FP-1 0, miR122 inh 1, F508del corr 1 and CAL PDZ FP-2 89*.
Cc1cccc(CSc2nnc(-c3ccccn3)n2N)c1 was read as ARNT-TACC3 inh 45*, CAL PDZ FP-1 -1, miR122 inh 0, PGC1a acetyl inh -3 and CAL PDZ FP-2 -3.
For O=[N+]([O-])c1ccc(-c2nc(Nc3cccc(O)c3)c3ccccc3n2)cc1 the results were ARNT-TACC3 inh 9, miR122 inh -6, PGC1a acetyl inh -45, F508del corr 2 and CAL PDZ FP-2 78*.
Screening Cc1ccc(C(NC(=O)C(C)C)c2cc([N+](=O)[O-])c3cccnc3c2O)cc1 (stereo unspecified) returned ARNT-TACC3 inh 50*, CAL PDZ FP-1 -1 and CAL PDZ FP-2 -3.
For COc1cc(CN(C)C(=O)C(=O)c2c[nH]c3ccccc23)ccc1O the results were ARNT-TACC3 inh -6, CAL PDZ FP-1 0, miR122 inh 146*, PGC1a acetyl inh 0, F508del corr 1 and CAL PDZ FP-2 -7.
For Cc1[nH]c(=S)[nH]c(=O)c1Cc1ccccc1 the results were ARNT-TACC3 inh -1, CAL PDZ FP-1 0, miR122 inh -1, PGC1a acetyl inh 5, F508del corr 2 and CAL PDZ FP-2 -1.
O=C(C[C@@H]1C[C@H]2c3cc(NC(=O)C4CCOCC4)ccc3O[C@H]2[C@@H](CO)O1)NC1CCCCC1 was read as ARNT-TACC3 inh -8, miR122 inh -4[16.7 µM], PGC1a acetyl inh -1 and F508del corr 0.
Cc1cc(S(=O)(=O)NC(C)C)ccc1OCC(=O)Nc1ccc2c(c1)OCCO2 was read as ARNT-TACC3 inh 26, CAL PDZ FP-1 -1, miR122 inh 55, PGC1a acetyl inh 110*, F508del corr -2 and CAL PDZ FP-2 7.
`Cc1ccc2[nH]c(-c3ccccc3)cc(=O)c2c1` gave ARNT-TACC3 inh -6, CAL PDZ FP-1 -1, miR122 inh 51, PGC1a acetyl inh -2, F508del corr 10* and CAL PDZ FP-2 6.
O=C(NCCc1ccccc1F)c1ccc2c(c1)OCCO2 was read as CAL PDZ FP-1 -1, miR122 inh -6, PGC1a acetyl inh -5, F508del corr -1 and CAL PDZ FP-2 47*.
COc1ccc(NC2CCCN(C(=O)c3csc(C(C)C)n3)C2)cc1 (stereo unspecified) was read as ARNT-TACC3 inh -5, CAL PDZ FP-1 1, miR122 inh -2, PGC1a acetyl inh 2, F508del corr 2 and CAL PDZ FP-2 93*.
For C[C@@H]1CN([C@@H](C)CO)C(=O)c2cc(NS(=O)(=O)c3ccccc3)ccc2O[C@H]1CN(C)C(=O)Nc1cccc2ccccc12 the results were ARNT-TACC3 inh -3, miR122 inh 0[16.7 µM], PGC1a acetyl inh 2 and F508del corr 0.
C[C@H]1CN([C@@H](C)CO)C(=O)c2cc(C3=CCCC3)cnc2O[C@H]1CN(C)C(=O)Nc1cccc(F)c1 was read as ARNT-TACC3 inh -6, miR122 inh -8[16.7 µM], PGC1a acetyl inh 14 and F508del corr -2.
Cc1cc(-c2ccccc2)nc(N(C)NC(=O)C2CC2)c1S(C)(=O)=O was read as ARNT-TACC3 inh -5, CAL PDZ FP-1 -1, miR122 inh 11, PGC1a acetyl inh -2, F508del corr 8.5* and CAL PDZ FP-2 -4.
COCCNC(=O)c1cc(-c2ccc(-c3ccccc3)cc2)nc2ccccc12 was read as ARNT-TACC3 inh 1, CAL PDZ FP-1 -2, miR122 inh 42, PGC1a acetyl inh -3, F508del corr 9.9* and CAL PDZ FP-2 -2.
Screening COCCCNC1=C(Cl)C(=O)c2ccccc2C1=O returned ARNT-TACC3 inh 8, CAL PDZ FP-1 0, miR122 inh -1, PGC1a acetyl inh 5, F508del corr -4 and CAL PDZ FP-2 0.
For Cc1onc(-c2ccccc2)c1C(=O)Nc1cc(C(F)(F)F)ccc1N1CCOCC1 the results were CAL PDZ FP-1 -3, miR122 inh 82, PGC1a acetyl inh -14 and CAL PDZ FP-2 0.
For C[C@@H]1CCCCO[C@H](CN(C)C(=O)c2ccccc2)[C@H](C)CN([C@@H](C)CO)C(=O)c2cc(NC(=O)c3ccccc3)ccc2O1 the results were ARNT-TACC3 inh 5, miR122 inh -4[16.7 µM], PGC1a acetyl inh -3 and F508del corr 0.
For Cc1cccc(C(=O)NCCCn2ccnc2)c1C the results were ARNT-TACC3 inh -7, CAL PDZ FP-1 -1, F508del corr -2 and CAL PDZ FP-2 1.
`O=C1CSC(=S)N1Nc1ccccc1` gave ARNT-TACC3 inh -5, CAL PDZ FP-1 28, miR122 inh -6, F508del corr 4 and CAL PDZ FP-2 53*.
N#C/C(=C\c1ccncc1)c1nc2ccccc2[nH]1 was read as ARNT-TACC3 inh 8, CAL PDZ FP-1 0, miR122 inh 3, PGC1a acetyl inh -7, F508del corr 5 and CAL PDZ FP-2 -6.
CC1(Cc2cccc(F)c2)C(=O)Nc2ccc(-c3cccnc3)cc21 (stereo unspecified) was read as miR122 inh 22, PGC1a acetyl inh 21 and F508del corr -1.
